Source: ChEMBL document CHEMBL4033786, “Discovery of Novel 1-Cyclopentenyl-3-phenylureas as Selective, Brain Penetrant, and Orally Bioavailable CXCR2 Antagonists” (J Med Chem, 2018)
pEC50, pIC50: −log10 of the molar value. ≈ marks a conversion by molar mass, not a printed value.

Columns and labels:
[1] = Tmax in Wistar rat at 2.41 mg/kg, po measured up to 4 hrs post dose; format: ADME, organism-based; details: in vivo
[2] = Volume of distribution at steady state in dog at 0.85 mg/kg, iv measured up to 4 hrs post dose; format: ADME, organism-based, Canis lupus familiaris; details: in vivo, read-out: Vdss
[3] = Intrinsic clearance in rat hepatocytes; format: ADME, cell-based, Hepatocyte
[4] = target: C-C chemokine receptor type 7 (Homo sapiens, UniProt P32248); assay: Agonist activity at CCR7 (unknown origin)
Sequence of C-C chemokine receptor type 7 (P32248 whole entry): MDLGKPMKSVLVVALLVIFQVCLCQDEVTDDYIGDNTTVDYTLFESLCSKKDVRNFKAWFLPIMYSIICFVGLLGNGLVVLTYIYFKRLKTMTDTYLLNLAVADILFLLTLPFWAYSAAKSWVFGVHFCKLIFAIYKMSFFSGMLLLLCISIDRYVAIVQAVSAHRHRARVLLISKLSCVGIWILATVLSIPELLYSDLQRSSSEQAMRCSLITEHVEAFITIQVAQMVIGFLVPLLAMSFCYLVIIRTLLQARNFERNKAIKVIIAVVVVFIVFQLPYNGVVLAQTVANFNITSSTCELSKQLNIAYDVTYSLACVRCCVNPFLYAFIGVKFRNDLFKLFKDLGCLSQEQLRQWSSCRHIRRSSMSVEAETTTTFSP
Method in brief: (§1)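 β-arrestin assays run in both agonist and antagonist modes across a panel of 18 CXC and CC chemokine receptors.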

[5] = target: T1, Chemerin-like receptor 1 (Homo sapiens, UniProt Q99788); assay: Antagonist activity at CMKLR1 (unknown origin); method in brief: as §1
T1 sequence (Q99788 whole entry): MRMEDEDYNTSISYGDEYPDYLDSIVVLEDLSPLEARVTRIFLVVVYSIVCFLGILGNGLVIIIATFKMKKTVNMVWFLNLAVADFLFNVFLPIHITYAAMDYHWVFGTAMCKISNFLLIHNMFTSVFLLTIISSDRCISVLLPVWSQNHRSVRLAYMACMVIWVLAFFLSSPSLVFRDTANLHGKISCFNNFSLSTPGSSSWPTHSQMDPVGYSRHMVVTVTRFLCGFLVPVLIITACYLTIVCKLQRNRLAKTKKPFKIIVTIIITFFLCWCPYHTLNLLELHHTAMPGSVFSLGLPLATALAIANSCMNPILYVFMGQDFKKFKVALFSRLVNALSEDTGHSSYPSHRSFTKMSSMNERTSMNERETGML

[6] = target: T2, C-C chemokine receptor type 3 (Homo sapiens, UniProt P51677); assay: Agonist activity at CCR3 (unknown origin); method in brief: as §1
T2 sequence (P51677 whole entry): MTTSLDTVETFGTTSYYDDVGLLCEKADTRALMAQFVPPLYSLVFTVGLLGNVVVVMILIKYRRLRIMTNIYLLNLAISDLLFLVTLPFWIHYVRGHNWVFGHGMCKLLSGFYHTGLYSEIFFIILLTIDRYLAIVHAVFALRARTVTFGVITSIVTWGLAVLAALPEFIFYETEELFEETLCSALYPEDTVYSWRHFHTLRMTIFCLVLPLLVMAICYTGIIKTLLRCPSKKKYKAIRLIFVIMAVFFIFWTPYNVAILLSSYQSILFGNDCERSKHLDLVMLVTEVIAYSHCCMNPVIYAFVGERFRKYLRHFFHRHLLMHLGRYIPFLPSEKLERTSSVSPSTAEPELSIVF

[7] = Solubility of compound in fasted state simulated intestinal fluid measured after 4 hrs; format: physicochemical
Method in brief: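 Solubility in FaSSIF, read after 4 h incubation.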

[8] = Cmax in Wistar rat at 2.41 mg/kg, po measured up to 4 hrs post dose; format: ADME, organism-based; design: dose 2.41 mg/kg, route oral; details: in vivo
[9] = Tmax in dog at 1.29 mg/kg, po measured up to 4 hrs post dose; format: ADME, organism-based, Canis lupus familiaris; details: in vivo
[10] = Elimination half life in dog at 0.85 mg/kg, iv measured up to 4 hrs post dose; format: ADME, organism-based, Canis lupus familiaris; details: in vivo, read-out: beta t1/2 (converted)
[11] = tested on: Rattus norvegicus; assay: Antiinflammatory activity in Wistar rat air pouch model assessed as inhibition of carrageenan-induced neutrophil infiltration administered po bid starting from day 3 post air reinflation at 4 hrs post carrageenan induction measured on day 6 post last dose; format: functional, organism-based
Method in brief: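 Male Wistar rats aged 8–10 weeks received 20 mL air, then 10 mL re-inflations on days 3 and 6. Oral dosing of vehicle or 1, 3 or 10 mg/kg BID ran from day 3, given on day 6 just before re-inflation and 1 mL 2% carrageenan. Pouch lavage (4 mL PBS) was taken at 4 h, and neutrophils were counted on Giemsa-stained cytospins as % of vehicle.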

[12] = target: C-C chemokine receptor type 5 (Homo sapiens, UniProt P51681); assay: Agonist activity at CCR5 (unknown origin); method in brief: as §1
Sequence of C-C chemokine receptor type 5 (P51681 whole entry): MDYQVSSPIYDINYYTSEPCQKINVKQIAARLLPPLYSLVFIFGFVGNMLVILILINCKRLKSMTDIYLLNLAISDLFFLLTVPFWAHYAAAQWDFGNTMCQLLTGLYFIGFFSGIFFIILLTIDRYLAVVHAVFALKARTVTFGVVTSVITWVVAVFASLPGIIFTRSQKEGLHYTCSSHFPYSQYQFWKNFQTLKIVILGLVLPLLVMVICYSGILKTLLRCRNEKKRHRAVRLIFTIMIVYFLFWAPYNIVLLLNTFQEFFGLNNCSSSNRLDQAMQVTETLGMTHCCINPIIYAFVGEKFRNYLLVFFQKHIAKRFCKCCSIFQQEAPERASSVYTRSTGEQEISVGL

[13] = target: C-C chemokine receptor type 4 (Homo sapiens, UniProt P51679); assay: Agonist activity at CCR4 (unknown origin); method in brief: as §1
Sequence of C-C chemokine receptor type 4 (P51679 whole entry, the tested form may be a part): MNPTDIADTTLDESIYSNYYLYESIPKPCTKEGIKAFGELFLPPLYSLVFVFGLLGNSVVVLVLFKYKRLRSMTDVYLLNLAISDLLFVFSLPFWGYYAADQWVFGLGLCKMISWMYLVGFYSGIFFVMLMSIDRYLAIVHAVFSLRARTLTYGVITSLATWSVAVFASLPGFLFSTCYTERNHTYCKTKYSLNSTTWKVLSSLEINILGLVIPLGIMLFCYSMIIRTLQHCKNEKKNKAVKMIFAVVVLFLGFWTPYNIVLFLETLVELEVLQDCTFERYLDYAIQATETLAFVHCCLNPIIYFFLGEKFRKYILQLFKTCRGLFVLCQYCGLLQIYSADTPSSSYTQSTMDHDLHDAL

[14] = target: T3, C-X-C chemokine receptor type 2 (Homo sapiens, UniProt P25025); assay: Antagonist activity at TEV protease cleavage site linked GAL4-VP16-fused recombinant human CXCR2 expressed in cells assessed as inhibition of […] human CXCL1-stimulated beta-arrestin recruitment by CCF4-AM-fluorescence based FRET assay; format: cell-based; details: read-out: IC50
T3 sequence (P25025 whole entry): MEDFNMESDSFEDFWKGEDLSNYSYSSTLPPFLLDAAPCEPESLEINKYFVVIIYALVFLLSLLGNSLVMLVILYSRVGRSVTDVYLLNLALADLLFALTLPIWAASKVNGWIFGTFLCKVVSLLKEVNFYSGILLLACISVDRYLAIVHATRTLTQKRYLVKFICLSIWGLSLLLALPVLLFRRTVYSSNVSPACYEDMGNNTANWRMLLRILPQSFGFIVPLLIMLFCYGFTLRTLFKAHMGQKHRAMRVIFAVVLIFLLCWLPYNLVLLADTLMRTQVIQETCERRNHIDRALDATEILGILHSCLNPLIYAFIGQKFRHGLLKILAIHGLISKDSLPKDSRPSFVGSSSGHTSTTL
Method in brief: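 Stable cell line expressing recombinant human CXCR2 linked to a TEV site and Gal4-VP16. Cells were starved 24 h at 37 °C, 5% CO2, then resuspended at ~200,000 cells/mL. They were given compound in DMSO (concentration-response), stimulated with 80 nM hCXCL1 and incubated overnight at 37 °C. CCF4-AM substrate was then added for 2 h at RT in the dark.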

[15] = target: T4, C-X-C chemokine receptor type 1 (Homo sapiens, UniProt P25024); assay: Antagonist activity at CXCR1 (unknown origin)
T4 sequence (P25024 whole entry): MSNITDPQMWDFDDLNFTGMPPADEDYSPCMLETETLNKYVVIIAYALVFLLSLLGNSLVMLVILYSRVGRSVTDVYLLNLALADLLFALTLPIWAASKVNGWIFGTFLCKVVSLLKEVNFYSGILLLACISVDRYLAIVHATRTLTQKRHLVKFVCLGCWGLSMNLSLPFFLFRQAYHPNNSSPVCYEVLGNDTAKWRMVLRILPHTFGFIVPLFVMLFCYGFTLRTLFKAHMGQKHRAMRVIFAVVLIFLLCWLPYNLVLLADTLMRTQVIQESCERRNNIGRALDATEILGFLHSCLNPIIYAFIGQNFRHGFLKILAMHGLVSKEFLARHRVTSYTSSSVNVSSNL
Method in brief: (§2)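 Part of an 18-receptor CXC/CC chemokine receptor panel, each receptor run in β-arrestin recruitment assays in both agonist and antagonist modes.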

[16] = Cmax in dog at 1.29 mg/kg, po measured up to 4 hrs post dose; format: ADME, organism-based, Canis lupus familiaris; design: dose 1.29 mg/kg, route oral; details: in vivo
[17] = target: T5, C-C chemokine receptor type 6 (Homo sapiens, UniProt P51684); assay: Antagonist activity at CCR6 (unknown origin); method in brief: as §1
T5 sequence (P51684 whole entry): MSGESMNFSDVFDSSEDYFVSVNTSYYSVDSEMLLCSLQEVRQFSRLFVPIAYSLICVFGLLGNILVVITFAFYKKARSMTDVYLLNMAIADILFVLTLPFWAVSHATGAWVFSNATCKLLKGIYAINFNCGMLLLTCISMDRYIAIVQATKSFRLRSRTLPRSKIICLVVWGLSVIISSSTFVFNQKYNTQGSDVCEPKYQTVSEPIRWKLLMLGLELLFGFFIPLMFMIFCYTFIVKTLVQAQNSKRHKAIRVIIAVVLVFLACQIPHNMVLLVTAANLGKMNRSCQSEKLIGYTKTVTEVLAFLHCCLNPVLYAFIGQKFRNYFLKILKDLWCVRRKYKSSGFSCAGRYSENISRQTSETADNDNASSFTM

[18] = target: T6, C-X-C chemokine receptor type 5 (Homo sapiens, UniProt P32302); assay: Agonist activity at CXCR5 (unknown origin); method in brief: as §1
T6 sequence (P32302 whole entry): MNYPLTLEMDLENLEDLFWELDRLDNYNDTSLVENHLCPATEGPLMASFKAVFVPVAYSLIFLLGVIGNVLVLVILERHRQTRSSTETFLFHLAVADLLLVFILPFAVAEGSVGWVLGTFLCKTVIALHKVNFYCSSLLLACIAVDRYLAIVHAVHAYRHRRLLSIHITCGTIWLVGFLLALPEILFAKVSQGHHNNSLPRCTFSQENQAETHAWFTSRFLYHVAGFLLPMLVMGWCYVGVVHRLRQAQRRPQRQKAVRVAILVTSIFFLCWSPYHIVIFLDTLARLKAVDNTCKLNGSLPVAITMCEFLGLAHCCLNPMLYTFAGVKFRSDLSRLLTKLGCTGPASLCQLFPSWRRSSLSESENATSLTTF

[19] = target: T5, C-C chemokine receptor type 6; assay: Agonist activity at CCR6 (unknown origin); method in brief: as §1
[20] = target: T4, C-X-C chemokine receptor type 1; assay: Agonist activity at CXCR1 (unknown origin); method in brief: as §2
[21] = target: T2, C-C chemokine receptor type 3; assay: Antagonist activity at CCR3 (unknown origin); method in brief: as §1
[22] = tested on: Rattus norvegicus; assay: Dose normalized AUC (0 to infinity) in Wistar rat at 0.98 mg/kg, iv measured up to 4 hrs post dose; format: ADME, organism-based; details: in vivo
[23] = target: T6, C-X-C chemokine receptor type 5; assay: Antagonist activity at CXCR5 (unknown origin); method in brief: as §1
[24] = tested on: Mus musculus; assay: Antiinflammatory activity in C57Bl/6 mouse air pouch model assessed as inhibition of carrageenan-induced neutrophil infiltration administered po bid starting from day 3 post air reinflation at 4 hrs post carrageenan induction measured on day 6 post last dose; format: functional, organism-based
Method in brief: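 Male C57Bl/6 mice aged 6–8 weeks received 5 mL air dorsally under pentobarbital on day 0, with 2.5 mL re-inflations on days 3 and 6. Oral dosing of vehicle or 1, 3 or 10 mg/kg BID ran from day 3; on day 6 dosing preceded re-inflation and 1 mL 2% carrageenan. At 4 h the pouch was lavaged with 4 mL PBS, and neutrophils were counted on Giemsa-stained cytospins as % of vehicle. One-way ANOVA with Bonferroni.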

[25] = Efflux ratio of passive permeability in MDCK2-MDR1 cells transduced with BacMam2-BCRP at 3 uM after 90 mins by Transwell assay; format: ADME, cell-based, Canis lupus familiaris, MDCK-MDR1; details: dog
Method in brief: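 MDCKII-MDR1 cells transduced with BacMam2-BCRP in Transwells. Compound at 3 μM was measured in duplicate, A→B and B→A, after 90 min, with and without 5 μM GF120918. ER = B→A/A→B permeability without inhibitor. System qualified with amprenavir and dantrolene ERs.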

[26] = target: T7, C-X-C chemokine receptor type 6 (Homo sapiens, UniProt O00574); assay: Agonist activity at CXCR6 (unknown origin); method in brief: as §1
T7 sequence (O00574 whole entry): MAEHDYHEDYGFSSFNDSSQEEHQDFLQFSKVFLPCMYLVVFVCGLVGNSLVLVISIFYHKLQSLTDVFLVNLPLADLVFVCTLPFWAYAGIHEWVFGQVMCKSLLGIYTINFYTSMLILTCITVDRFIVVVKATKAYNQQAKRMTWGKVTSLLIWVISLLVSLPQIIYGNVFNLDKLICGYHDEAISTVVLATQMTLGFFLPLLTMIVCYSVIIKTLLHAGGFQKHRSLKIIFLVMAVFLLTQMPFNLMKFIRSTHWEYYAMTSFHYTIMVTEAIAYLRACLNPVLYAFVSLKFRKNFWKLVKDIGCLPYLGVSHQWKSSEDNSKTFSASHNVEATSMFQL

[27] = target: T1, Chemerin-like receptor 1; assay: Agonist activity at CMKLR1 (unknown origin); method in brief: as §1
[28] = Elimination half life in Wistar rat at 0.98 mg/kg, iv measured up to 4 hrs post dose; format: ADME, organism-based; details: in vivo, read-out: beta t1/2 (converted)
[29] = target: T7, C-X-C chemokine receptor type 6; assay: Antagonist activity at CXCR6 (unknown origin); method in brief: as §1
[30] = Ratio of brain dose normalized AUC (0 to 7 hrs) to […] dose normalized AUC (0 to 7 hrs), Kp of the compound in Han-Wistar SOA rat model at 2 mg/kg administered via oral gavage by UPLC/MS/MS analysis; format: ADME, organism-based
Method in brief: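 Male Han-Wistar rats given a single 2 mg/kg oral gavage as a suspension in DMSO:1% methylcellulose (1:99). Blood was taken by cardiac puncture under isoflurane at 0.25–7 h, diluted 1:3 with water, and brains were homogenized in 3-fold PBS. Samples were extracted by acetonitrile protein precipitation and quantified by UPLC/MS/MS. Kp = brain DNAUC0-7h/blood DNAUC0-7h; Kp,uu = Kp×Fu,br/Fu,bl.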

Tmax [1]: 1 h
Vd [2]: 0.88 L/kg
CLH [3]: 7.7 mL/min/g
pEC50 [4]: < 5.00
pIC50 [5]: < 5.00
pEC50 [6]: < 5.00
solubility at 4 h [7]: 0.021 mg/mL (≈ 50.6 µM)
Cmax [8]: 0.452 µg/mL
Tmax [9]: 1.1 h
half-life [10]: 3.6 h
pEC50 [12]: < 5.00
pEC50 [13]: < 5.00
pIC50 [14]: 8.28
pIC50 [15]: 5.42
Cmax [16]: 0.728 µg/mL
pIC50 [17]: < 5.00
pEC50 [18]: < 5.00
pEC50 [19]: < 5.00
pEC50 [20]: < 5.00
pIC50 [21]: < 5.00
AUC/dose [22]: 1829 ng·h/mL/mg/kg
pIC50 [23]: < 5.00
efflux ratio at 1.5 h, 3 µM [25]: 2
pEC50 [26]: < 5.00
pEC50 [27]: < 5.00
half-life [28]: 4.3 h
pIC50 [29]: < 5.00
Kp [30]: 0.14
Compound: CC1=CCC[C@H]1NC(=O)Nc1ccc(Cl)c(S(=O)(=O)[C@@]2(C)CCOC2)c1O
inhibition [11]: Dose-dependent effect
inhibition [24]: Dose-dependent effect
